Experimental data taken from paper PMC5508335 (Journal of Veterinary Internal Medicine, 2017).
Like-named read-outs stand apart in the source and are kept apart here.

Columns and labels:
healthy dogs = test: Endoscopy of upper gastrointestinal tract after 28 days of therapy; format: in vivo, dog; conditions: day 28; PO daily
Method in brief: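 Fifteen healthy dogs were randomized to five PO regimens for 28 days: aspirin 2 mg/kg/d, clopidogrel 2–3 mg/kg/d, prednisone 2 mg/kg/d, prednisone plus aspirin, or prednisone plus clopidogrel. The upper gastrointestinal tract was then assessed.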

platelet function = test: PFA-100 closure time, antiplatelet responder status; format: in vivo, dog
Method in brief: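 Fifteen healthy dogs received PO aspirin 2 mg/kg/d, clopidogrel 2–3 mg/kg/d, or either drug combined with prednisone 2 mg/kg/d for 28 days. Responders were defined by PFA closure time: above 300 sec for aspirin, or more than 30% above baseline for clopidogrel. Responder status was compared among groups by Fisher's exact test, with P < 0.05 as significant.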

RBCs = test: Lysis of canine RBCs by DMSO diluted in PBS; format: cell-based, dog
[1] = tested on: dogs with hypoadrenocorticism; format: in vivo, dog
[2] = tested on: dogs with pulmonic stenosis; format: in vivo, dog
canine leukocytes = test: LPS-stimulated leukocyte cytokine production in whole blood; format: cell-based, dog; conditions: 10^−7 M, 24 h
Method in brief: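 Blood from eight healthy adult dogs was incubated with test compound (10−7 M) or control for 24 h. Leukocytes were then stimulated with LPS, and TNF and IL-10 production were measured by a canine-specific multiplex assay.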

platelet aggregation = conditions: cats with cardiovascular disease already receiving clopidogrel, n = 3
[3] = tested on: platelet function (closure time)
[4] = tested on: beagles with and without MVMD; test: Dobutamine stress echocardiography in beagles with mitral valve disease; format: in vivo, dog
[5] = tested on: canine osteosarcoma cell lines; test: Combination with MCT1/4 small molecule inhibitors in canine osteosarcoma cells; format: cell-based, dog
[6] = tested on: dogs given PEG before colonoscopy; test: Anti-emetic before orogastric PEG administration; format: in vivo, dog
Method in brief: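 46 dogs with naturally occurring disease needed PEG bowel cleansing before colonoscopy. They were randomized to one of two anti-emetics given SC 30 minutes before orogastric-tube PEG at 66 ml/kg. PEG was repeated 2 hours later without repeating the anti-emetic. Administration was by or under supervision of blinded authors. Vomiting and regurgitation were recorded after each PEG dose.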

[7] = format: in vivo, cats; conditions: one 1.87 mg oral dose
healthy beagles = test: Serum cPLI after high-dose prednisolone in healthy beagles; format: in vivo, dog; conditions: 4 mg/kg/day SC for 2 or 3 weeks; six beagles
[8] = tested on: dogs with idiopathic IMPA; test: Retrospective outcome of dogs with idiopathic IMPA; conditions: dog, in vivo
[9] = tested on: dogs with ventricular tachyarrhythmias; test: Echocardiogram and 5-minute ECG before and after oral sotalol; format: in vivo, dog
[10] = tested on: Dobermans with CHF due to DCM; test: Randomized placebo-controlled survival trial in Dobermans with CHF due to DCM; format: in vivo, dog; conditions: 50 mg twice daily plus standard therapies; 34 dogs; time to cardiac death
[11] = tested on: dogs with gastrointestinal stromal tumors; test: Retrospective evaluation of toceranib in canine GIST; format: in vivo, dog
[12] = tested on: fecal microbiota of healthy dogs; test: Fecal microbiota qPCR Dysbiosis Index after oral tylosin; format: in vivo, dog; conditions: 20 mg/kg q12 hr for 7 days
Method in brief: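 Ten healthy pet dogs were randomized double-blind to oral test compound at 20 mg/kg (n = 6) or placebo capsule (n = 4), given q12 hr for 7 days. Dogs stayed on their usual diet. Fecal samples were taken on days 0, 7, 10, 21 and 63, and a fecal score (1–7) was recorded daily during dosing.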

[13] = tested on: healthy purpose-bred dogs; test: Isoglycemic clamp in healthy dogs; format: in vivo, dog; conditions: 2.4 nmol/kg SC
[14] = tested on: adrenal cortisol production; test: ACTH stimulation test, serum cortisol by radioimmunoassay; format: in vivo, dog; conditions: ± SEM
Method in brief: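 Dogs: 5 healthy controls and 10 previously diagnosed with hyperadrenocorticism. Each dog had two ACTH stimulation tests, one with a reference tetracosactrin product (0.04 mL/kg IV) and one with the test ACTH preparation (0.08 mL/kg IV). Blood was drawn just before injection and 60 minutes after. Serum cortisol was measured by validated radioimmunoassay and reported as mean ± SEM.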

canine complement = format: biochemical, dog; conditions: dose curves, at the doses evaluated
[15] = G2 MVMD, DIVEd/Ao less than 2.8

In the case of `CC(=O)Oc1ccccc1C(=O)O` [A, aspirin], the “dogs with endoscopic lesions” value (healthy dogs) is reported as 1/3, the “dogs classified as responders based on PFA closure times” value (“dogs classified as responders based” below) (platelet function; day 14) is reported as 2/3 and the “dogs classified as responders based” value (platelet function; day 28) is reported as 1/3.

In the case of `C[S+](C)[O-]` [DMSO], the “lysis of RBCs” value (RBCs; 10, 20, 70 and 80% DMSO) is reported as “no hemolysis”, the “lysis of RBCs” value (RBCs; 30, 40 and 90% DMSO) is reported as “mild hemolysis” and the “lysis of RBCs” value (RBCs; 50 and 100% DMSO) is reported as “moderate hemolysis”. For the same molecule, the “lysis of RBCs” value (RBCs; 60% DMSO (diluted in PBS)) was “marked hemolysis”.

For `CC(C)(C)C(=O)OCC(=O)[C@H]1CC[C@H]2[C@@H]3CCC4=CC(=O)CC[C@]4(C)[C@H]3CC[C@]12C` [DOCP], the “median time between the DOCP and CHF” value ([1]; 12 dogs, range 1-29 days) was 11 days and the “Median survival after the onset of CHF” value ([1]; HA/DOCP group) was 953 days.

In the case of `C[C@]12C=CC(=O)C=C1CC[C@@H]1[C@@H]2C(=O)C[C@@]2(C)[C@H]1CC[C@]2(O)C(=O)CO` [P, prednisone], the “dogs with endoscopic lesions” value (healthy dogs) is reported as 1/3.

For `CC(C)NCC(O)COc1ccc(CC(N)=O)cc1` (centres unmarked) [atenolol], the “maxPG, mean %change ± SD” value ([2]; 2–3 weeks post-atenolol 1–1.5 mg/kg q12) was −15% ± 9, the “heart rate, mean %change ± SD” value ([2]; 2–3 weeks post-atenolol 1–1.5 mg/kg q12, n = 18) was −17% ± 13 and the “Percent change in VTI ratio” value ([2]; post-atenolol) was 6% ± 12.

For `Oc1ccc2c(c1)[C@@]13CCCC[C@@]1(O)[C@@H](C2)N(CC1CCC1)CC3` [butorphanol], the “heart rate, mean %change ± SD” value ([2]; 5 minutes post-butorphanol 0.2–0.25 mg/kg IV, n = 18 dogs) was −21% ± 16.

In the case of `C=C1/C(=C\C=C2/CCC[C@]3(C)[C@@H]([C@H](C)CCCC(C)(C)O)CC[C@@H]23)C[C@@H](O)C[C@@H]1O` [calcitriol], the “LPS-stimulated IL-10 production, mean±SD” value (canine leukocytes; control 551 ± 323) is reported as 791 ± 386 pg/mL and the “LPS-stimulated leukocyte TNF production, mean±SD” value (canine leukocytes; eight dogs, control 1694 ± 1023) is reported as 823 ± 862 pg/mL.

For `COC(=O)[C@H](c1ccccc1Cl)N1CCc2sccc2C1` [clopidogrel], the “dogs with endoscopic lesions” value (healthy dogs) was 0/3, the “dogs classified as responders based” value (platelet function; day 14) was 3/3 and the “dogs classified as responders based” value (platelet function; day 28) was 3/3. The “PW-AA %Aggregation” value (platelet aggregation) was 4–19%, the “PFA-P2Y Closure Time” value ([3]; cats already receiving clopidogrel, n = 6) was greater than 300 s and the “PFA-P2Y Closure Time” value ([3]; test repeated while receiving clopidogrel, n = 1) was greater than 300 s.

In the case of `CC(CCc1ccc(O)cc1)NCCc1ccc(O)c(O)c1` (centres unmarked) [dobutamine], the “difference between pre and post stress EF%” value ([4]; G1 control group) is reported as 0.25 ± 0.08, the “difference between pre and post stress FS%” value ([4]; G1 control group, 5 then 10 μg/kg/minute infusion) is reported as 0.44 ± 0.14 and the “difference between pre and post stress EF%” value [4, 15] is reported as 0.30 ± 0.08. The “difference between pre and post stress FS%” value [4, 15] was 0.49 ± 0.13, the “difference between pre and post stress EF%” value ([4]; G3 MVMD, DIVEd/Ao above 2.8) was 0.13 ± 0.09 and the “difference between pre and post stress FS%” value ([4]; G3 MVMD, DIVEd/Ao above 2.8) was 0.19 ± 0.14.

With `COc1cccc2c1C(=O)c1c(O)c3c(c(O)c1C2=O)C[C@@](O)(C(=O)CO)C[C@@H]3O[C@H]1C[C@H](N)[C@H](O)[C@H](C)O1` [doxorubicin] the “activity in the presence of MCT1 and MCT4 small molecule inhibitors” value [5] was “Synergistic activity”.

In the case of `CN(C)C(=N)N=C(N)N` [metformin], the “activity in the presence of MCT1 and MCT4 small molecule inhibitors” value [5] is reported as “Synergistic activity”.

For `CCN(CC)CCNC(=O)c1cc(Cl)c(N)cc1OC` [metoclopramide], the incidence of regurgitation ([6]; PEG Dose 1) was 52.4%, the incidence of vomiting ([6]; PEG Dose 1, anti-emetic SC 30 minutes before) was 23.8% and the incidence of regurgitation ([6]; PEG Dose 2) was 31.6%. For the same molecule, the incidence of vomiting ([6]; PEG Dose 2) was 21.1%.

For `CN1CCN2c3ncccc3Cc3ccccc3C2C1` (centres unmarked) [mirtazapine], the “AUC, liver disease cats versus AMC cats” value [7] was “not significantly different”.

With `C[C@]12C=CC(=O)C=C1CC[C@@H]1[C@@H]2[C@@H](O)C[C@@]2(C)[C@H]1CC[C@]2(O)C(=O)CO` [prednisolone] the “serum cPL concentration after versus before treatment” value (healthy beagles) was “significantly higher after than before treatment”, the “dogs relapsed during tapering of medication” value [8] was 13/23 and the median treatment duration [8] was 397 days.

In the case of `CC(C)NCC(O)c1ccc(NS(C)(=O)=O)cc1` (centres unmarked) [sotalol], the “EF, mean percent change ± SD” value ([9]; 2–3 hours post-sotalol) is reported as −13 ± 16%, the “FS, mean percent change ± SD” value ([9]; 2–3 hours post-sotalol) is reported as −14 ± 11% and the “LVSA, mean percent change ± SD” value ([9]; 2–3 hours post-sotalol) is reported as −10 ± 12%. The “heart rate, mean percent change ± SD” value ([9]; 2–3 hours post-sotalol 2.5 ± 0.2 mg/kg PO, n = 27) was −18 ± 16%.

Work on `CC(=O)S[C@@H]1CC2=CC(=O)CC[C@]2(C)[C@H]2CC[C@@]3(C)[C@@H](CC[C@@]34CCC(=O)O4)[C@H]12` [spironolactone] yielded a median survival time [10] of 183 days.

With `Cc1[nH]c(/C=C2\C(=O)Nc3ccc(F)cc32)c(C)c1C(=O)NCCN1CCCC1` [toceranib] the “dogs experiencing adverse events” value ([11]; 16/28, majority Grade 1 or 2 gastrointestinal toxicities) was 57%, the “Clinical benefit (CB)” value ([11]; all dogs, 26/28) was 93% and the “Clinical benefit (CB)” value ([11]; dogs with gross disease, 5/7) was 71%. The “Clinical benefit (CB)” value ([11]; dogs with microscopic disease) was 21/21.

With `CC[C@H]1OC(=O)C[C@@H](O)[C@H](C)[C@@H](O[C@@H]2O[C@H](C)[C@@H](O[C@H]3C[C@@](C)(O)[C@@H](O)[C@H](C)O3)[C@H](N(C)C)[C@H]2O)[C@@H](CC=O)C[C@@H](C)C(=O)/C=C/C(C)=C/[C@@H]1CO[C@@H]1O[C@H](C)[C@@H](O)[C@@H](OC)[C@H]1OC` [tylosin] the development of diarrhea [12] was “None of the dogs in either group developed diarrhea” and the “Dysbiosis Index, median” value ([12]; day 7, 6 dogs, day 0 −6.5) was 2.9.

With Insulin glargine [Toujeo] the “dogs with peakless time-action profile” value [13] was 4/8, the “duration of action, median” value [13] was 16.3 h and the “peak of action, median” value [13] was 6.3 h. The “Median onset of action” value ([13]; 8 healthy dogs) was 4.0 h.

For “corticotropin (SYSMEHFRWGKPVGKKRRPVKVYPNGAEDESAEAFPLEF; Corticotropin; UniProt P01189 138-176, looked up) [Acthelea]”, the post-ACTH serum cortisol ([14]; control group, 5 healthy dogs, 60 minute post IV) was 9.00 ± 0.71 µg/dL and the “after ACTH serum cortisol” value ([14]; treated group, 10 dogs with hyperadrenocorticism on trilostano) was 7.90 ± 2.1 µg/dL.

B1: C1‐INH: human recombinant C1-esterase Inhibitor (protein, UniProt P05155 23-500, looked up)
Plasma protease C1 inhibitor: NPNATSSSSQDPESLQDRGEGKVATTVISKMLFVEPILEVSSLPTTNSTTNSATKITANTTDEPTTQPTTEPTTQPTIQPTQPTTQLPTDSPTQPTTGSFCPGPVTLCSDLESHSTEAVLGDALVDFSLKLYHAFSAMKKVETNMAFSPFSIASLLTQVLLGAGENTKTNLESILSYPKDFTCVHQALKGFTTKGVTSVSQIFHSPDLAIRDTFVNASRTLYSSSPRVLSNNSDANLELINTWVAKNTNNKISRLLDSLPSDTRLVLLNAIYLSAKWKTTFDPKKTRMEPFHFKNSVIKVPMMNSKKYPVAHFIDQTLKAKVGQLQLSHNLSLVILVPQNLKHRLEDMEQALSPSVFKAIMEKLEMSKFQPTLLTLPRIKVTTSQDMLSIMEKLEFFDFSYDLNLCGLTEDPDLQVSAMQHQTVLELTETGVEAAAASAISVARTLLVFEVQQPFLFVLWDQQHKFPVFMGRVYDPRA
For B1, the “inhibition of canine complement-mediated hemolysis” value (canine complement) was “dose‐dependent inhibition”.
